Measurements taken from ChEMBL document CHEMBL5230083, “Novel 2, 5-diketopiperazine derivatives as potent selective histone deacetylase 6 inhibitors: Rational design, synthesis and antiproliferative activity” (Eur J Med Chem, 2020).

Experiments:
CAKI-1 = assay: Antiproliferative activity against human CAKI-1 cells assessed as cell growth at 10 uM incubated for 48 hrs by SRB assay relative to control; type: functional; conditions: read-out: Activity
Method in brief: (§1)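 Single-concentration screen at 10 μM run by NCI on its NCI-60 human tumour panel (blood, lung, colon, CNS, melanoma, ovary, kidney, prostate, breast), following the NCI-60 published methodology. Read-out is growth percent relative to untreated cells.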

Histone deacetylase 1 = Histone deacetylase 1 (Homo sapiens, UniProt Q13547); assay: Inhibition of HDAC1 (unknown origin) using Fluor de lys as substrate by fluorescence based analysis
Chain of Histone deacetylase 1 (Q13547 whole entry): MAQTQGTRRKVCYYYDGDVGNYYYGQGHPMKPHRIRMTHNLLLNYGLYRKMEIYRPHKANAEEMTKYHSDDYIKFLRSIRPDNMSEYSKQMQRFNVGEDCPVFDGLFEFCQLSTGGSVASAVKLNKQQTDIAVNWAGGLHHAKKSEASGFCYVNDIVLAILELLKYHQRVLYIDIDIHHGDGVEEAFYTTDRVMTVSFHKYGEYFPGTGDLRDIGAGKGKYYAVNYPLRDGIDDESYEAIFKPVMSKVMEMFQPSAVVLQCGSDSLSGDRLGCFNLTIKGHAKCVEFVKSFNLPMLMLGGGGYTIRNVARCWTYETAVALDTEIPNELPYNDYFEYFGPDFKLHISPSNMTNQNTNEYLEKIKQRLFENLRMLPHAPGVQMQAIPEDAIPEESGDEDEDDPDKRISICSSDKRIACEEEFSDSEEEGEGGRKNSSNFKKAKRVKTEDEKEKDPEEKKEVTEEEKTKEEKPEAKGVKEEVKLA

TK-10 = assay: Antiproliferative activity against human TK-10 cells assessed as cell growth at 10 uM incubated for 48 hrs by SRB assay relative to control; type: functional; conditions: read-out: Activity
Method in brief: (§2)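 NCI-60 single-dose screen: compounds tested at 10 μM, and growth percent of each cell line calculated. The full method follows the NCI DTP protocol.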

SK-MEL-2 = assay: Antiproliferative activity against human SK-MEL-2 cells assessed as cell growth at 10 uM incubated for 48 hrs by SRB assay relative to control; type: functional; conditions: read-out: Activity; method in brief: as §1
SW-620 = assay: Antiproliferative activity against human SW620 cells assessed as cell growth at 10 uM incubated for 48 hrs by SRB assay relative to control; type: functional; conditions: read-out: Activity; method in brief: as §2
HL-60 = assay: Antiproliferative activity against human HL-60 cells assessed as cell growth at 10 uM incubated for 48 hrs by SRB assay relative to control; type: functional; conditions: read-out: Activity; method in brief: as §1
Hs-578T = assay: Antiproliferative activity against human Hs-578T cells assessed as cell growth at 10 uM incubated for 48 hrs by SRB assay relative to control; type: functional; conditions: read-out: Activity; method in brief: as §1
UACC-62 = assay: Antiproliferative activity against human UACC-62 cells assessed as cell growth at 10 uM incubated for 48 hrs by SRB assay relative to control; type: functional; conditions: read-out: Activity; method in brief: as §2
UO-31 = assay: Antiproliferative activity against human UO-31 cells assessed as cell growth at 10 uM incubated for 48 hrs by SRB assay relative to control; type: functional; conditions: read-out: Activity; method in brief: as §2
LOX IMVI = assay: Antiproliferative activity against human LOX IMVI cells assessed as cell growth at 10 uM incubated for 48 hrs by SRB assay relative to control; type: functional; conditions: read-out: Activity; method in brief: as §1
Histone deacetylase 8 = target: T1, Histone deacetylase 8 (Homo sapiens, UniProt Q9BY41); assay: Inhibition of HDAC8 (unknown origin) using Fluor de lys as substrate by fluorescence based analysis
T1 sequence (Q9BY41 whole entry): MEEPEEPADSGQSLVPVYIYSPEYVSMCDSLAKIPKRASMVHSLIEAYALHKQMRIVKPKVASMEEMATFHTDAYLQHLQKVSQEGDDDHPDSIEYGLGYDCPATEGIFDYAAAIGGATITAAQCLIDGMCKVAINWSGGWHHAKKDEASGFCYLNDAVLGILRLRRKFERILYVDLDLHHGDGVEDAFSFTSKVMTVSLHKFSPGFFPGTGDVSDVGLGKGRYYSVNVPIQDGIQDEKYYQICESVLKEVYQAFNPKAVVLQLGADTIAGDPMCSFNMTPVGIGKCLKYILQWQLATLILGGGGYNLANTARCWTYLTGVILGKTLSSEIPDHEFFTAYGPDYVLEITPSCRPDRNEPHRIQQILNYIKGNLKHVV

SF-268 = assay: Antiproliferative activity against human SF-268 cells assessed as cell growth at 10 uM incubated for 48 hrs by SRB assay relative to control; type: functional; conditions: read-out: Activity; method in brief: as §1
OVCAR-8 = assay: Antiproliferative activity against human OVCAR-8 cells assessed as cell growth at 10 uM incubated for 48 hrs by SRB assay relative to control; type: functional; conditions: read-out: Activity; method in brief: as §1
MCF7 = assay: Antiproliferative activity against human MCF7 cells assessed as cell growth at 10 uM incubated for 48 hrs by SRB assay relative to control; type: functional; conditions: read-out: Activity; method in brief: as §1
Malme-3M = assay: Antiproliferative activity against human Malme-3M cells assessed as cell growth at 10 uM incubated for 48 hrs by SRB assay relative to control; type: functional; conditions: read-out: Activity; method in brief: as §1
MOLT-4 = assay: Antiproliferative activity against human MOLT-4 cells assessed as cell growth at 10 uM incubated for 48 hrs by SRB assay relative to control; type: functional; conditions: read-out: Activity; method in brief: as §1
SF-295 = assay: Antiproliferative activity against human SF-295 cells assessed as cell growth at 10 uM incubated for 48 hrs by SRB assay relative to control; type: functional; conditions: read-out: Activity; method in brief: as §1
SR = assay: Antiproliferative activity against human SR cells assessed as cell growth at 10 uM incubated for 48 hrs by SRB assay relative to control; type: functional; conditions: read-out: Activity; method in brief: as §2
A549 = assay: Antiproliferative activity against human A549 cells assessed as cell growth at 10 uM incubated for 48 hrs by SRB assay relative to control; type: functional; conditions: read-out: Activity; method in brief: as §1
SNB-75 = assay: Antiproliferative activity against human SNB-75 cells assessed as cell growth at 10 uM incubated for 48 hrs by SRB assay relative to control; type: functional; conditions: read-out: Activity; method in brief: as §2
786-0 = assay: Antiproliferative activity against human 786-0 cells assessed as cell growth at 10 uM incubated for 48 hrs by SRB assay relative to control; type: functional; conditions: read-out: Activity; method in brief: as §1
COLO 205 = assay: Antiproliferative activity against human COLO 205 cells assessed as cell growth at 10 uM incubated for 48 hrs by SRB assay relative to control; type: functional; conditions: read-out: Activity; method in brief: as §1
NCI-H460 = assay: Antiproliferative activity against human NCI-H460 cells assessed as cell growth at 10 uM incubated for 48 hrs by SRB assay relative to control; type: functional; conditions: read-out: Activity; method in brief: as §1
SK-MEL-5 = assay: Antiproliferative activity against human SK-MEL-5 cells assessed as cell growth at 10 uM incubated for 48 hrs by SRB assay relative to control; type: functional; conditions: read-out: Activity; method in brief: as §2
HCT-116 = assay: Antiproliferative activity against human HCT-116 cells assessed as cell growth at 10 uM incubated for 48 hrs by SRB assay relative to control; type: functional; conditions: read-out: Activity; method in brief: as §1
MDA-MB-231 = assay: Antiproliferative activity against human MDA-MB-231 cells assessed as cell growth at 10 uM incubated for 48 hrs by SRB assay relative to control; type: functional; conditions: read-out: Activity; method in brief: as §1
SK-MEL-28 = assay: Antiproliferative activity against human SK-MEL-28 cells assessed as cell growth at 10 uM incubated for 48 hrs by SRB assay relative to control; type: functional; conditions: read-out: Activity; method in brief: as §1
HOP-92 = assay: Antiproliferative activity against human HOP-92 cells assessed as cell growth at 10 uM incubated for 48 hrs by SRB assay relative to control; type: functional; conditions: read-out: Activity; method in brief: as §1
CCRF-CEM = assay: Antiproliferative activity against human CCRF-CEM cells assessed as cell growth at 10 uM incubated for 48 hrs by SRB assay relative to control; type: functional; conditions: read-out: Activity; method in brief: as §1
K562 = assay: Antiproliferative activity against human K562 cells assessed as cell growth at 10 uM incubated for 48 hrs by SRB assay relative to control; type: functional; conditions: read-out: Activity; method in brief: as §1
OVCAR-5 = assay: Antiproliferative activity against human OVCAR-5 cells assessed as cell growth at 10 uM incubated for 48 hrs by SRB assay relative to control; type: functional; conditions: read-out: Activity; method in brief: as §1
U-251 = assay: Antiproliferative activity against human U-251 cells assessed as cell growth at 10 uM incubated for 48 hrs by SRB assay relative to control; type: functional; conditions: read-out: Activity; method in brief: as §2
RPMI-8226 = assay: Antiproliferative activity against human RPMI-8226 cells assessed as cell growth at 10 uM incubated for 48 hrs by SRB assay relative to control; type: functional; conditions: read-out: Activity; method in brief: as §1
U-266 = assay: cells; type: functional, cell-based; conditions: Homo sapiens, U-266, 72 h

Compound | growth at 10 µM (CAKI-1) [%] | IC50 (Histone deacetylase 1) [µM] | growth at 10 µM (TK-10) [%] | growth at 10 µM (SK-MEL-2) [%] | growth at 10 µM (SW-620) [%] | growth at 10 µM (HL-60) [%] | growth at 10 µM (Hs-578T) [%] | growth at 10 µM (UACC-62) [%] | growth at 10 µM (UO-31) [%] | growth at 10 µM (LOX IMVI) [%] | IC50 (Histone deacetylase 8) [µM] | growth at 10 µM (SF-268) [%] | growth at 10 µM (OVCAR-8) [%] | growth at 10 µM (MCF7) [%] | growth at 10 µM (Malme-3M) [%] | growth at 10 µM (MOLT-4) [%] | growth at 10 µM (SF-295) [%] | growth at 10 µM (SR) [%] | growth at 10 µM (A549) [%] | growth at 10 µM (SNB-75) [%] | further results
O=C1CN(Cc2ccc(C(=O)NO)cc2)C(=O)[C@@H](Cc2c[nH]c3ccccc23)N1 | 93.8 | 8.02 | 103 | 113 | 103 | 126 | 104 | 95.5 | 91.1 | 106 | 0.513 | 99.3 | 94.8 | 96.7 | 94.6 | 86.8 | 105 | 115 | 96.6 | 94.5 | growth at 10 µM (786-0): 83%; growth at 10 µM (COLO 205): 120%; growth at 10 µM (NCI-H460): 104%; growth at 10 µM (SK-MEL-5): 108%; growth at 10 µM (HCT-116): 54.9%; growth at 10 µM (MDA-MB-231): 107%; growth at 10 µM (SK-MEL-28): 110%; growth at 10 µM (HOP-92): 104%; growth at 10 µM (CCRF-CEM): 103%; growth at 10 µM (K562): 100%; growth at 10 µM (OVCAR-5): 107%; growth at 10 µM (U-251): 96.7%; growth at 10 µM (RPMI-8226): 104%; IC50 (U-266): 43.2 µM
O=C(NO)c1ccc(CN2CC(=O)N(Cc3ccccc3)[C@H](Cc3ccccc3)C2=O)cc1 | 96.5 | 9.64 | 88.1 | 99.4 | 94.1 | 102 | 82 | 87.5 | 69.5 | 93.2 | 0.145 | 96.5 | 75 | 82.9 | 77.1 | 76.7 | 100 | 63.5 | 95.1 | 69.4 | growth at 10 µM (786-0): 94.8%; growth at 10 µM (COLO 205): 89.2%; growth at 10 µM (NCI-H460): 81.6%; growth at 10 µM (SK-MEL-5): 96.7%; growth at 10 µM (HCT-116): 84.1%; growth at 10 µM (MDA-MB-231): 95.2%; growth at 10 µM (SK-MEL-28): 95.4%; growth at 10 µM (HOP-92): 102%; growth at 10 µM (CCRF-CEM): 72%; growth at 10 µM (K562): 76.4%; growth at 10 µM (OVCAR-5): 97.8%; growth at 10 µM (U-251): 81.3%; growth at 10 µM (RPMI-8226): 58.6%; IC50 (U-266): 25.9 µM
